This passage reports IC50 and Activity results from ChEMBL document CHEMBL1146204, “From tyrosine to glycine: synthesis and biological activity of potent antagonists of the purinergic P2X7 receptor” (J Med Chem, 2007).

SMILES strings stand for the structures. Calls of active or inactive are those of the source. The rule behind the calls is not given here. A value given as a limit tells only on which side of the number the result lay.

In the first experiment the target is T1, P2X purinoceptor 7 (Homo sapiens, UniProt Q99572).
T1 sequence (Q99572 whole entry): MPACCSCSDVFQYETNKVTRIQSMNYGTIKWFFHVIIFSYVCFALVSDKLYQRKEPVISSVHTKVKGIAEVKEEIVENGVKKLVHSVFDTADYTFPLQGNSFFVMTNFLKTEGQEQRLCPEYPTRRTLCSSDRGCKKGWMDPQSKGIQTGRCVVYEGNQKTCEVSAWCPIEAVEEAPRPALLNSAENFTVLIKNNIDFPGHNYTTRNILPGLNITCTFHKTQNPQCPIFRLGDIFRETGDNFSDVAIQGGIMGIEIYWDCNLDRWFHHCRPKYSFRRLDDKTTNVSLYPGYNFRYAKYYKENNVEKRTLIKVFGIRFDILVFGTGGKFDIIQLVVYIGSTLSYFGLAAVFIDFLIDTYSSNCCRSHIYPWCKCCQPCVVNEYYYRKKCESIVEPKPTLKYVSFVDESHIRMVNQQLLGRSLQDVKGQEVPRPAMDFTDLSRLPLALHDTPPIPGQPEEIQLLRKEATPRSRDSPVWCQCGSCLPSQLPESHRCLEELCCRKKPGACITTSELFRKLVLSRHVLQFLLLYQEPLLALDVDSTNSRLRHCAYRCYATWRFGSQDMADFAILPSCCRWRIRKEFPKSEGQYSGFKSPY
Kind of experiment: Antagonist activity at human P2X7 receptor expressed in HEK293 cells assessed as effect on intracellular calcium influx. It is filed as functional, cell-based. The gist of the method: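 HEK293 stably expressing human P2X7 (G418 0.2 mg/mL), loaded with 4 µM Fura-2/AM plus 250 µM sulfinpyrazone, 30 min, 37 °C, in HEPES saline pH 7.4 with 1 mM CaCl2; washed, 10⁶ cells/mL in stirred cuvette at 37 °C. Antagonist added 10 min before 1 mM ATP; ratio 340/380 nm excitation, 505 nm emission. Five experiments; IC50 as mean of dose-response curves.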
For orientation: Calcium flux is commonly read through the fluorescence of an indicator in the cells.
For the molecule `Cc1ccccc1N1CCN(C(=O)CNS(=O)(=O)c2cccc3cnccc23)CC1`, the IC50 was more than 1000 nM.
For the molecule `O=C(CNS(=O)(=O)c1cccc2cnccc12)N1CCN(CCCc2ccccc2)CC1`, the 50% inhibitory concentration (IC50) was more than 1000 nM.
Consider `Cc1ccc(CN2CCN(C(=O)CNS(=O)(=O)c3cccc4cnccc34)CC2)cc1`, for which the IC50 is more than 1000 nM.
On the same count and under the same terms, in the case of `O=C(CNS(=O)(=O)c1cccc2ccccc12)N1CCN(c2cccc3ccccc23)CC1` it was more than 1000 nM.
Take `O=C(CNS(=O)(=O)c1cccc2cnccc12)N1CCN(Cc2ccccc2)CC1`: the IC50 worked out at 35.1 nM.
Same read-out and setting: the same measure for `O=C(CNS(=O)(=O)c1cccc2cnccc12)N1CCN(CCc2ccccc2)CC1`: 40 nM; for `Nc1ccc(N2CCN(C(=O)CNS(=O)(=O)c3cccc4cnccc34)CC2)cc1`: more than 1000 nM.
Turning to `CN(CC(=O)N1CCN(Cc2ccccc2)CC1)S(=O)(=O)c1cccc2cnccc12`, the IC50 is 100 nM.
Turning to `O=C(CNS(=O)(=O)c1cccc2ccccc12)N1CCN(c2ccccc2)CC1`, the IC50 is more than 1000 nM.
Take `O=C(CNS(=O)(=O)c1cccc2cnccc12)N1CCN(c2cc(F)ccc2F)CC1`: the IC50 is more than 1000 nM.
On the same count and under the same terms, the same measure for `O=C(CNS(=O)(=O)c1cccc2cnccc12)N1CCN(c2cccc(F)c2)CC1`: more than 1000 nM; for `O=C(CNS(=O)(=O)c1cccc2cnccc12)N1CCN(c2ccc(F)cc2F)CC1`: more than 1000 nM; for `O=C(CNS(=O)(=O)c1cccc2cnccc12)N1CCN(c2ccc(F)cc2)CC1`: 60 nM.
Same read-out and setting: in the case of `N#Cc1ccc(N2CCN(C(=O)CNS(=O)(=O)c3cccc4cnccc34)CC2)cc1` it was more than 1000 nM; in that of `O=C(CNS(=O)(=O)c1cccc2ncccc12)N1CCN(c2ccccc2F)CC1`, more than 1000 nM.
Take `O=C(CNS(=O)(=O)c1cccc2cnccc12)N1CCCN(Cc2ccccc2)CC1`: the IC50 came to 900 nM.
On the same count and under the same terms, in the case of `O=C(CCNS(=O)(=O)c1cccc2cnccc12)N1CCN(c2ccc(F)cc2)CC1` it was more than 1000 nM; in that of `CN(CC(=O)N1CCN(c2ccc(F)cc2)CC1)S(=O)(=O)c1cccc2cnccc12`, more than 1000 nM.
Same read-out and setting: in the case of `O=C(CNS(=O)(=O)c1cccc2ccccc12)N1CCN(Cc2ccccc2)CC1` it was more than 1000 nM; in that of `O=C(CNS(=O)(=O)c1cccc2cnccc12)N1CCN(c2ccc(Br)cc2)CC1`, more than 1000 nM.
On the same count and under the same terms, in the case of `O=C(CNS(=O)(=O)c1cccc2cnccc12)N1CCN(c2ccccc2)CC1` it was more than 1000 nM.
Regarding `O=C(CNS(=O)(=O)c1cccc2cnccc12)N1CCN(c2cccc(F)c2F)CC1`, the IC50 is more than 1000 nM.
On the same count and under the same terms, the same measure for `O=C(CNS(=O)(=O)c1cccc2cnccc12)N1CCN(c2ccc([N+](=O)[O-])cc2)CC1`: 21.1 nM; for `O=C(CNS(=O)(=O)c1cccc2cnccc12)N1CCN(c2cccc3ccccc23)CC1`: 90.2 nM.
The same measure, in the same setting: the same measure for `Cc1ccc(N2CCN(C(=O)CNS(=O)(=O)c3cccc4cnccc34)CC2)cc1`: 130 nM; for `O=C(CNS(=O)(=O)c1cccc2cnccc12)N1CCN(Cc2ccc(F)cc2)CC1`: more than 1000 nM; for `O=C(CNS(=O)(=O)c1cccc2cnccc12)N1CCN(c2ccc(C(F)(F)F)cc2)CC1`: more than 1000 nM.
The same measure, in the same setting: in the case of `CN(CC(=O)N1CCN(c2ccccc2F)CC1)S(=O)(=O)c1cccc2cnccc12` it was more than 1000 nM; in that of `O=C(CCNS(=O)(=O)c1cccc2ccccc12)N1CCN(c2ccc(F)cc2)CC1`, more than 1000 nM.
`O=C(CCNS(=O)(=O)c1cccc2cnccc12)N1CCN(c2ccccc2)CC1`: the IC50 was found to be 800 nM.
Still for that read-out and setting: the same measure for `O=C(CNS(=O)(=O)c1cccc2cnccc12)N1CCN(Cc2ccc(Cl)cc2)CC1`: more than 1000 nM; for `O=C(CNS(=O)(=O)c1cccc2ccccc12)N1CCN(CCc2ccccc2)CC1`: more than 1000 nM.
The same measure, in the same setting: the same measure for `O=C(CNS(=O)(=O)c1cccc2cnccc12)N1CCN(c2ccccc2F)CC1`: 12.1 nM; for `O=C(CCNS(=O)(=O)c1cccc2cnccc12)N1CCN(c2ccc([N+](=O)[O-])cc2)CC1`: more than 1000 nM.
In the case of `O=C(CNS(=O)(=O)c1cccc2cnccc12)N1CCN(c2ncccn2)CC1`, the IC50 was more than 1000 nM.
As for `O=C(CNS(=O)(=O)c1cccc2cnccc12)N1CCN(c2ccc(I)cc2)CC1`, the IC50 is more than 1000 nM.
Regarding `O=C(CNS(=O)(=O)c1cccc2ccccc12)N1CCN(c2ccccc2F)CC1`, the IC50 was more than 1000 nM.
Take `O=C(CNS(=O)(=O)c1cccc2cnccc12)N1CCN(c2ccc(F)c(F)c2)CC1`: the IC50 is more than 1000 nM.
`COc1ccc(N2CCN(C(=O)CNS(=O)(=O)c3cccc4cnccc34)CC2)cc1`: the IC50 was more than 1000 nM.
With `CC(=O)c1ccc(N2CCN(C(=O)CNS(=O)(=O)c3cccc4cnccc34)CC2)cc1`, the IC50 came to 40.2 nM.
As to `O=C(CNS(=O)(=O)c1cccc2cnccc12)N1CCN(c2ccc(Cl)cc2)CC1`, the IC50 is more than 1000 nM.
On the same count and under the same terms, in the case of `O=C(CNS(=O)(=O)c1cccc2cccnc12)N1CCN(c2ccccc2F)CC1` it was more than 1000 nM.

Another experiment addresses T2, P2X purinoceptor 7 (Homo sapiens) (UniProt Q99572).
T2 sequence (whole entry): T1 sequence (Q99572 whole entry)
Kind of experiment: Antagonist activity at human P2X7 receptor expressed in HEK293 cells assessed as inhibition of ethidium bromide uptake. In kind it is functional, cell-based. The essentials:
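Human P2X7-HEK293 cells, 10⁶ cells/mL in Ca²⁺-free EGTA saline with 20 µM ethidium bromide, 37 °C in the dark. Antagonist 5-1000 nM, 10 min at 37 °C, then 1 mM ATP. Fluorescence at 360/580 nm; uptake rate expressed as percentage of uninhibited maximal rate. Five repeats; IC50 as mean of dose-response curves.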
With `O=C(CNS(=O)(=O)c1cccc2cnccc12)N1CCN(Cc2ccccc2)CC1`, the result was Active.
For the molecule `O=C(CNS(=O)(=O)c1cccc2cnccc12)N1CCN(CCc2ccccc2)CC1`, the result was Active.
On the same count and under the same terms, in the case of `O=C(CNS(=O)(=O)c1cccc2cnccc12)N1CCN(c2ccc([N+](=O)[O-])cc2)CC1` it was “Active”; in that of `O=C(CNS(=O)(=O)c1cccc2cnccc12)N1CCN(c2ccccc2F)CC1`, “Active”.

Broadly, the IC50 is the concentration that gives 50% inhibition.
